In ChEMBL document CHEMBL1156677, “Oxoisoaporphine alkaloid derivatives: synthesis, DNA binding affinity and cytotoxicity” (Eur J Med Chem, 2008):

Legend:
Assay type in all cases: functional, cell-based
MCF7 = assay: Cytotoxicity against human MCF7 cells after 48 hrs by MTT assay; details: MCF7, 48 h
Method in brief: (§1)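 Cells in exponential growth were trypsinised, centrifuged at 180 × g for 3 min, resuspended at 5 × 10^4 cells/ml and seeded. After 48 h drug exposure, MTT (1 mg/mL) added for 4 h. Formazan dissolved in DMSO, OD read at 570 nm. Each dose run in triplicate. IC50 derived from mean OD and reported as the mean of three independent assays.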

NCI-H460 = assay: Cytotoxicity against human NCI-H460 cells after 48 hrs by MTT assay; details: NCI-H460, 48 h; method in brief: as §1
HepG2 = assay: Cytotoxicity against human HepG2 cells after 48 hrs by MTT assay; details: HepG2, 48 h; method in brief: as §1

SMILES	IC50 (MCF7) [µM]	IC50 (NCI-H460) [µM]	IC50 (HepG2) [µM]
O=C(CCCN1CCCC1)Nc1ccc2c(c1)C(=O)c1cccc3ccnc-2c13	27.4	9.08	12.9
CN(C)CCCC(=O)Nc1ccc2c(c1)C(=O)c1cccc3ccnc-2c13	11.5	19.3	29.8
CN(C)CCC(=O)Nc1ccc2c(c1)C(=O)c1cccc3ccnc-2c13	9.11	6.71	7.74
O=C(CCN1CCCCC1)Nc1ccc2c(c1)C(=O)c1cccc3ccnc-2c13	5.07	4.23	6.36
O=C(CN1CCCC1)Nc1ccc2c(c1)C(=O)c1cccc3ccnc-2c13	11.8	2.09	8.14
CN(C)CC(=O)Nc1ccc2c(c1)C(=O)c1cccc3ccnc-2c13	17.5	9.22	9.69
O=C(CCN1CCCC1)Nc1ccc2c(c1)C(=O)c1cccc3ccnc-2c13	7.96	16.7	8.18
CCN(CC)CCC(=O)Nc1ccc2c(c1)C(=O)c1cccc3ccnc-2c13	12.7	4.99	12.1
Nc1ccc2c(c1)C(=O)c1cccc3ccnc-2c13	20.4	35.5	19.7
O=C(CCNCCO)Nc1ccc2c(c1)C(=O)c1cccc3ccnc-2c13	4.3	2.36	3.88
CN(C)CCNCCC(=O)Nc1ccc2c(c1)C(=O)c1cccc3ccnc-2c13	28.1	30.3	21
O=C1c2ccccc2-c2nccc3cccc1c23	> 100	–	> 100
